A3A deaminase = human APOBEC3A DNA deaminase inhibition | 330,000 tested, 0.41% active | inhibition, % at 20 µM | recombinant A3A, FAM/TAMRA ssDNA deamination fluorescence | P31941;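 active = at least 40% inhibition at 20 µM here, with at most 30% in a related deaminase screen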;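 note: plate controls were A3A with DMSO for no effect and wells lacking A3A enzyme for full effect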
Target sequence (P31941 whole entry, looked up): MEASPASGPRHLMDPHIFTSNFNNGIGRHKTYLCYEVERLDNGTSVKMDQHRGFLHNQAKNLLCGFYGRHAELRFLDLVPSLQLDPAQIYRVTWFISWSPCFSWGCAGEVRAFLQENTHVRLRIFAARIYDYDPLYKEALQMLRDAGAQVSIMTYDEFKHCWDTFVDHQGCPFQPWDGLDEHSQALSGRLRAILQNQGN
APOBEC3G inh = blocks human APOBEC3G single-stranded DNA deamination; 330,000 tested, 0.28% active; inhibition, % at 20 µM; AID 493012; recombinant A3G, ssDNA deamination FAM/TAMRA fluorescence; Q9HC16;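 active = inhibition of at least 40% at 20 µM, with no more than 30% in the related APOBEC3A deaminase screen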;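 note: plate controls were DMSO wells with A3G for no effect and wells lacking A3G enzyme for full effect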
ABHD5-PLIN5 inh = ABHD5-PLIN5 protein interaction inhibition; Q00G26+Q8WTS1; Split G. princeps luciferase complementation, luminescence, 4 h; inhibition, % at 4 µM; 360,000 tested, 0.78% active; AID 602281;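 active = inhibition above the mean inhibition across every tested compound plus 3 SD, cut at about 22% in these data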;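 note: 0% = DMSO only wells and the 100% control is not disclosed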
core dimer inh = blocks dimerization of HCV core protein. TR-FRET GST/Flag-core106 dimerization, 1536-well. inhibition, % at 5 µM. 300,000 tested, 0.33% active. AID 1899;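 active = inhibition above the mean of all tested compounds plus 3 SD, set per screening campaign, cut at about 45% in these data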
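System: GST-tagged and Flag-tagged HCV core protein residues 1-106 / Input: core106 proteins, GST 13.5 nM and Flag 17 nM / Buffer or medium: KF-containing HEPES buffer, pH 7.45, DTT, CHAPS, BSA / Probe or stimulus: Eu-anti-GST and XL665-anti-Flag labelled anti-tag antibodies / Schedule: 4 h, 22.5 °C incubation / Technique: TR-FRET 671 and 617 nm emission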
PRMT1 inh = inhibitors of human PRMT1; Q99873; recombinant PRMT1, activity-based probe fluorescence polarization; inhibition, % at 2.79 µM; 370,000 tested, 1.3% active; AID 652257;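 active = inhibition above about 21% made by adding two undisclosed values, limit read from the data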
HCV NS3 hel inh = HCV NS3 helicase inhibition; inhibition, % at 10.9 µM; 290,000 tested, 0.56% active; NS3 helicase DNA unwinding, Cy5 molecular beacon fluorescence;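 active = inhibition above the mean of all tested compounds plus 3 SD, set per campaign, cut at about 35% in these data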;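 note: 0% = DMSO wells and 100% = thioflavine S control wells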
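System: HCV NS3 helicase fragment; control set: DMSO and thioflavine S; technique: Cy5 fluorescence at 0 and 60 min, beacon hairpin quenching; reagent: beacon DNA duplex substrate plus ATP; replicates: singlicate; schedule: 1 h reaction at 25 °C, ATP-initiated; medium: MOPS buffer pH 6.5 with MgCl2, DTT, Tween20, BSA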
ABHD5-PLIN5 conf = ABHD5-PLIN5 interaction inhibition, confirmed; biochemical ABHD5-PLIN5 interaction, luminescence; AID 651612; shares compounds with ABHD5-PLIN5 inh; 2,200 tested, 67% active; inhibition, % at 4 µM; in the data active = inhibition above about 23%;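 note: 0% = DMSO vehicle wells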
HNF4 counter = counter-screen for ABHD5-PLIN5 inhibitors: HNF4 split-luciferase; shares compounds with ABHD5-PLIN5 inh; 2,200 tested, 77% active; AID 651674; HNF4 dimerization, luminescence, biochemical; inhibition, % at 4 µM;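 active = mean inhibition across replicate wells exceeding the computed hit threshold, cut at about 13% in these data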;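 note: light from luciferase halves that rejoin when HNF4 fusion proteins dimerize; 0% = DMSO only wells and the 100% control is not given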
Target sequence (P41235 whole entry, looked up, the tested form may be a part): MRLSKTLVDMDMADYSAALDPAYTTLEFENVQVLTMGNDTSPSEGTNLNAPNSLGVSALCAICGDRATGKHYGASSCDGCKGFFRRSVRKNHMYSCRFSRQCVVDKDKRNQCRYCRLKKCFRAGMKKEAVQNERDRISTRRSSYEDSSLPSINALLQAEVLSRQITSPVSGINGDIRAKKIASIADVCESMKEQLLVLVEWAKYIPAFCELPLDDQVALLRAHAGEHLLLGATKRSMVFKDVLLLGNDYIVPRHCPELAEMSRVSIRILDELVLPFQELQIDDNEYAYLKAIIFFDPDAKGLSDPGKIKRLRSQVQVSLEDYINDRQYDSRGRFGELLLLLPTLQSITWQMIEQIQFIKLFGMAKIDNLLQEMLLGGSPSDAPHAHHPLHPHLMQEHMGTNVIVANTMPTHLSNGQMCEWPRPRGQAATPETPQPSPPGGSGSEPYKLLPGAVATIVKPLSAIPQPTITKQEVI
Numbers without * were called inactive; . = no result shown. Most compounds without a hit are left out; they make up all but 2.9% or so of the library.

SMILES	A3A deaminase	APOBEC3G inh	ABHD5-PLIN5 inh	core dimer inh	PRMT1 inh	HCV NS3 hel inh	ABHD5-PLIN5 conf	HNF4 counter
O=C(C(=Cc1ccccc1)CN1CCCCC1)c1ccccc1	.	.	46.7*	.	0.2	.	77.3*	65.1*
Clc1cccc2c1Sc1ccccc1CC2N1CCNCC1 (centres undefined)	2.6	-0.5	30.6*	-11.8	-0.6	-81.2	21.2	0.8
CCCCCc1ccc2cc(C#N)ccc2n1	.	.	-18.8	.	-1.1	.	.	.
COc1cccc(CN2CCC2(C)C(=O)Nc2cccc3cccnc23)c1OC (centres undefined)	.	.	-7.1	.	-5.2	.	.	.
Cc1ccc(NN2C(=O)C=C(c3ccc(Cl)cc3)C2=O)cc1	1.4	6.9	94.9*	7.4	6.8	9.5	101.4*	107.1*
O=C1/C(=C/c2ccccc2)CN(C(=O)CCN2CCOCC2)C/C1=C\c1ccccc1	.	.	99.5*	.	-0.7	.	102.7*	104.6*
O=C(Nc1ccc(Cl)cc1)/C(=C/c1cccc(O)c1)c1nc2ccccc2s1	-0.8	-6.6	29.5*	-1.5	-2.5	-2.9	85.6*	61.0*
COc1ccc(CCC(=O)Nc2cc(S(=O)(=O)N3CCCCC3)ccc2N(C)C)cc1	-1.6	-7.1	-3.4	.	1.6	.	.	.
CCOC(=O)C1(C)CCCN1C(=O)c1sccc1C (centres undefined)	.	.	-2.3	.	5.5	.	.	.
Cc1ccccc1CS(=O)(=O)c1ncc(Cl)c(C(=O)Nc2ccc(F)cc2)n1	-0.2	4.3	77.5*	-6.4	17.1	1.6	88.7*	90.2*
C=Cc1ccc(C(=O)NC2CCCN(Cc3ccccc3F)C2)cc1 (centres undefined)	-4.0	-9.1	7.6	-0.4	0.9	-9.3	.	.
Cc1ccc(C(=O)/C=C/c2ccc(Br)cc2)o1	-6.9	-7.7	52.5*	11.1	3.9	0.9	85.4*	60.8*
C#CC[N+]1(CC#Cc2ccccc2)CCCC1	2.1	-5.2	-2.3	-3.1	0.8	16.1	.	.
Oc1c(C(c2ccccc2)N2CCCCC2)ccc2ccccc12 (centres undefined)	.	.	37.6*	.	9.9	.	96.1*	47.7*
N#CC1c2ccccc2C=CN1C(=O)N(c1ccccc1)c1ccccc1 (centres undefined)	.	.	36.2*	.	3.3	.	32.0*	34.0*
CS(=O)(=O)Nc1ccc(-c2cnc3cccnn23)cc1	.	.	-4.0	.	9.6	.	.	.
O=C(CCc1nc2ccccc2[nH]c1=O)OCC(=O)N1CCc2ccccc21	0.2	-3.5	2.2	23.4	-2.2	1.3	.	.
COc1cc(/C=C/C(=O)c2ccc(C)c([N+](=O)[O-])c2)cc(OC)c1O	3.6	2.2	64.9*	0.9	7.4	-7.9	78.6*	71.6*
Cc1ccc(S(=O)(=O)N[C@@H](Cc2ccccc2)C(=O)CCl)cc1	0.1	-5.6	53.0*	14.2	17.9	-5.8	93.0*	89.7*
COc1ccc(OC(=O)N2C/C(=C/c3ccccc3)C(=O)/C(=C\c3ccccc3)C2)cc1	.	.	74.7*	.	-0.7	.	104.2*	107.4*
Cc1ccc(NN2C(=O)C=CC2=O)cc1	1.9	-2.1	-1.5	0.2	-1.8	-19.7	.	.
COc1cccc(COC(=O)c2ccc3c(=O)n4c(nc3c2)CCC4)c1OC	5.2	-8.8	5.3	5.7	-0.5	.	.	.
CCOC(=O)C(C(=O)OCC)C(Nc1ccc(Br)cc1)c1ccccc1 (centres undefined)	-5.4	-2.5	25.9*	4.9	1.3	6.7	10.7	52.2*
CC(=O)Nc1ccc(S(=O)(=O)N(C)c2ccccc2)cc1	-3.2	-6.9	-1.5	2.2	-2.0	3.4	.	.
NC(=O)C1CCN(c2nc(-c3ccc(N)cc3)cs2)CC1	.	.	.	.	-1.8	.	.	.
SMILES	A3A deaminase	APOBEC3G inh	ABHD5-PLIN5 inh	core dimer inh	PRMT1 inh	HCV NS3 hel inh	ABHD5-PLIN5 conf	HNF4 counter
CN(C)CCOc1ccc(-c2c(-c3ccsc3)sc3ccccc23)cc1	-5.9	-9.9	29.2*	.	-4.5	.	12.1	-1.6
COc1ccc(-n2c(N)c(C(=O)NCc3ccco3)c3nc4ccccc4nc32)cc1	-2.5	-4.6	33.4*	7.8	8.1	19.9	31.5*	32.4*
C[C@H]1[C@H](c2ccccc2)C[C@@H](C(=O)O)C1(C)C	-4.7	-10.0	4.8	3.6	-3.1	.	.	.
CN1C(=S)N(c2cccnc2)C(=O)/C1=C\c1ccc(C(C)(C)C)cc1	-2.4	-10.5	37.8*	3.5	-1.6	-0.3	64.5*	54.6*
Cc1cc(C(=O)N2CCC2(C)C(=O)NCCC#N)nn1C (centres undefined)	.	.	-7.1	.	0.3	.	.	.
CC(/C=N/n1c(-c2cccnc2)n[nH]c1=S)=C\c1ccccc1	-4.1	23.3	-1.8	-5.3	2.3	-1.0	.	.
COc1ccc(C2NCCc3c2[nH]c2ccccc32)cc1COc1ccc(F)cc1 (centres undefined)	-3.0	-6.4	29.3*	-16.5	-1.2	-68.5	15.6	18.4*
CCCCN(C(=O)C1CCN(C(=O)c2ccccc2C)CC1)c1c(N)n(CC(C)C)c(=O)[nH]c1=O	.	.	2.0	.	-2.8	.	.	.
O=C1C=CC2=C3c4cc(O)c(O)cc4CC3(O)COC2=C1O (centres undefined)	.	.	27.7*	.	56.5*	.	64.2*	32.6*
O=C(NC(=S)N(CCO)Cc1ccccc1)c1ccc(F)cc1Cl	-4.7	-8.2	-7.6	0.9	-1.3	8.9	.	.
CC(=O)/C=C1/C(=O)Nc2ccccc21	3.8	-3.2	44.1*	-1.3	11.4	-2.5	71.3*	80.7*
CC(C)(C)C(=O)Nc1ccc(/C=C/C(=O)c2ccco2)cc1	-6.3	-7.3	37.0*	-2.6	-0.1	21.3	60.8*	44.3*
O=C(/C=C(\O)c1ccccc1)C(=O)NNC(=O)c1ccccc1	-7.0	4.7	1.4	10.4	-3.7	16.2	.	.
CC(C)(C)CCN1CCC[C@H](NC(=O)COc2ccc(F)c(Cl)c2)C1	.	.	.	.	3.5	.	.	.
CC1=C(C(=O)N(C(C)C)C(C)C)CC(CC(=O)NC(c2ccccc2)c2ccccc2)C(=O)N1CCCN1CCCC1=O (centres undefined)	.	.	-1.2	.	2.6	.	.	.
COc1ccc(CCC(=O)N(C)CC(=O)Nc2ccc(Cl)c(C(F)(F)F)c2)cc1	-9.1	-14.8	-3.8	-6.1	0.7	-16.8	.	.
CCOC(=O)c1cc2c(=O)n3ccccc3nc2n(Cc2ccco2)c1=NC(=O)c1ccccc1OCC	4.3	7.4	24.4*	10.9	7.0	13.6	13.9	45.2*
Oc1ccc(CN2CCCCC2)c2cccnc12	-2.6	-4.1	-7.6	-1.0	2.1	5.0	.	.

Compound activity as filed in PubChem.
